Experimental data from publication PMC3273716 (European Journal of Medicinal Chemistry, 2011).
Read-outs that look alike come from different tables or passages of the source.

Test system: P. carinii
Experiment: ATP bioassay, anti-Pneumocystis activity
Format: cell-based, Pneumocystis carinii
Conditions: for IC50: Pneumocystis carinii
Summary of the method: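 Rat-lung P. carinii (male CD rats, methylprednisolone-immunosuppressed), cryopreserved, thawed, held at 5 × 10^7 nuclei/ml in RPMI-1640 + 20% calf serum, 37 °C, 5% CO2. Screen at 100 µg/ml; titrated if ATP fell ≥50%. Luciferin-luciferase ATP at 6, 24, 48, 72 h. Triplicate wells, 3 assays, 2 batches. Ampicillin 10 µg/ml and pentamidine 1 µg/ml controls. IC50: linear regression, % ATP decrease vs log concentration.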

[1] = 72 h, read-out: IC50 (µg/ml) ± SD for P. carinii

| SMILES | IC50 [1] [µg/mL] | IC50 (read-out: Activity ranking) [µg/mL] | IC50 (72 h) [nM] | Activity ranking (ranking based on IC50 in µg/ml) |
| --- | --- | --- | --- | --- |
| COc1cc(C(=N)N)ccc1OCCN(C)CCOc1ccc(C(=N)N)cc1OC.Cl.Cl [compound 2, 1,5-Bis(4-amidino-2-methoxyphenoxy)-N-methyl-3-azapentane] | 2.1 ± 1.24 | 1 to 9.99 | – | – |
| COc1cc(C(=N)N)cc(OC)c1OCCN(C)CCOc1c(OC)cc(C(=N)N)cc1OC.Cl.Cl [compound 3, 1,5-Bis(4-amidino-2,6-dimethoxyphenoxy)-N-methyl-3-azapentane trihydrochloride] | 45.2 ± 16.9 | 10 to 49.9 | – | – |
| COc1cc(C(=N)N)cc(OC)c1OCCOCCOc1c(OC)cc(C(=N)N)cc1OC.Cl.Cl [compound 8, 1,5-Bis(4-amidino-2,6-dimethoxyphenoxy)-3-oxapentane dihydrochloride] | 7.66 ± 1.67 | 1 to 9.99 | – | – |
| COc1cc(C(=N)N)cc(OC)c1OCCCCCOc1c(OC)cc(C(=N)N)cc1OC.Cl.Cl [compound 9, 1,5-Bis(4-amidino-2,6-dimethoxyphenoxy)pentane dihydrochloride] | 1.68 ± 0.37 | 1 to 9.99 | – | – |
| COc1cc(C(=N)N)ccc1OCCN(CCOc1ccc(C(=N)N)cc1OC)S(=O)(=O)c1ccccc1.Cl.Cl [compound 12, N,N-Bis[2(4-amidino-2-methoxyphenoxy)ethyl]benzenesulfonamide dihydrochloride] | 1.8 ± 0.76 | 1 to 9.99 | – | – |
| COc1cc(C(=N)N)cc(OC)c1OCCN(CCOc1c(OC)cc(C(=N)N)cc1OC)S(=O)(=O)c1ccccc1.Cl.Cl [compound 13, N,N-Bis[2(4-amidino-2,6-dimethoxyphenoxy)ethyl]-benzenesulfonamide] | 3.13 ± 0.99 | 1 to 9.99 | – | – |
| COc1cc(C(=N)N)ccc1OCCN(CCOc1ccc(C(=N)N)cc1OC)S(=O)(=O)c1ccc(NC(C)=O)cc1.Cl.Cl [compound 15, N,N-Bis[2(4-amidino-2-methoxyphenoxy)ethyl]-4-acetamidobenzenesulfonamide] | 2.59 ± 0.83 | 1 to 9.99 | – | – |
| COc1cc(C(=N)N)cc(OC)c1OCCN(CCOc1c(OC)cc(C(=N)N)cc1OC)S(=O)(=O)c1ccc(N)cc1.Cl.Cl [compound 16] | 3.24 ± 0.88 | 1 to 9.99 | – | – |
| Cl.Cl.N=C(N)c1ccc(C(=O)NCCCCCCNC(=O)c2ccc(C(=N)N)cc2)cc1 [compound 20, N,N’-Hexane-1,6-diylbis(4-amidinobenzamide) dihydrochloride] | 4.9 ± 1.2 | 1 to 9.99 | – | – |

More lines, main results first:

| IC50 [1] [µg/mL] | IC50 (read-out: Activity ranking) [µg/mL] | IC50 (72 h) [nM] | SMILES | Activity ranking (ranking based on IC50 in µg/ml) |
| --- | --- | --- | --- | --- |
| 0.82 ± 0.44 | 0.1 to 0.99 | – | CN(CCOc1ccc(C(=N)N)cc1)CCOc1ccc(C(=N)N)cc1.Cl.Cl [compound 1, 1,5-Bis(4-amidinophenoxy)-N-methyl-3-azapentane trihydrochloride] | – |
| 1.02 ± 0.51 | 1 to 9.99 | – | CN(CCCCCN(C)c1ccc(C(=N)N)cc1)c1ccc(C(=N)N)cc1.Cl.Cl [compound 4] | – |
| 0.47 ± 0.09 | 0.1 to 0.99 | – | Cl.Cl.N=C(N)c1ccc(NCCOCCNc2ccc(C(=N)N)cc2)cc1 [compound 5] | – |
| 0.96 ± 0.32 | 0.1 to 0.99 | – | Cl.Cl.N=C(N)c1ccc(OCCOCCOc2ccc(C(=N)N)cc2)cc1 [compound 6] | – |
| 2 ± 1.65 | 1 to 9.99 | – | COc1cc(C(=N)N)ccc1OCCOCCOc1ccc(C(=N)N)cc1OC.Cl.Cl [compound 7, 1,5-Bis(4-amidino-2-methoxyphenoxy)-3-oxapentane dihydrochloride] | – |
| 0.52 ± 0.04 | 0.1 to 0.99 | – | Cl.Cl.N=C(N)c1ccc(OCCSCCOc2ccc(C(=N)N)cc2)cc1 [compound 10, 1,5-Bis(4-amidinophenoxy)-3-thiapentane dihydrochloride] | – |
| 0.81 ± 0.12 | 0.1 to 0.99 | – | Cl.Cl.N=C(N)c1ccc(OCCN(CCOc2ccc(C(=N)N)cc2)S(=O)(=O)c2ccccc2)cc1 [compound 11, N,N-Bis[2(4-amidinophenoxy)ethyl]benzenesulfonamide dihydrochloride] | marked |
| 1.53 ± 0.9 | 1 to 9.99 | – | Cl.Cl.N=C(N)c1ccc(C(=O)NCCCNC(=O)c2ccc(C(=N)N)cc2)cc1 [compound 17, N,N’-Propane-1,3-diylbis(4-amidinobenzamide) dihydrochloride] | – |
| 1.85 ± 0.01 | 1 to 9.99 | – | Cl.Cl.N=C(N)c1ccc(C(=O)NCCCCNC(=O)c2ccc(C(=N)N)cc2)cc1 [compound 18, N,N’-Butane-1,4-diylbis(4-amidinobenzamide) dihydrochloride] | – |
| 7.4 ± 0.22 | 1 to 9.99 | – | Cl.Cl.N=C(N)c1ccc(C(=O)NCCCCCNC(=O)c2ccc(C(=N)N)cc2)cc1 [compound 19, N,N’-Pentane-1,5-diylbis(4-amidinobenzamide) dihydrochloride] | – |
| 0.3 | – | 500 | N=C(N)c1ccc(OCCCCCOc2ccc(C(=N)N)cc2)cc1 [pentamidine, reference compound] | – |
